Measurements reported in ChEMBL document CHEMBL1124993, “2-Phenyl-2-(1-hydroxycycloalkyl)ethylamine derivatives: synthesis and antidepressant activity” (J Med Chem, 1990).
Activity calls are given as the source filed them. The calls are words filed in the database; no cut-off is given here.

Assays:
Mus musculus = assay: In vivo antagonism of reserpine-induced hypothermia in the mice; assay type: functional; conditions: for minimal effective dose: Mus musculus, read-out: MED
Procedure, shortened: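 Male mice pretreated 18 h earlier with reserpine 5.0 mg/kg sc; compounds in 0.25% Tween 80 in water given ip or po at 1, 3, 10, 30, 100 mg/kg. Rectal temperature read at 1, 2, 3 h post-dose; MED for reversing hypothermia from two-way ANOVA with Dunnett's comparison to control.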

Rattus norvegicus [1] = assay: In vivo noradrenergic responsiveness in the rat pineal gland at 10 mg/kg (ip) (chronic treatment); No significant effect; assay type: functional, organism-based; set-up: dose 10 mg/kg
Procedure, shortened: (§1)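 Male Sprague–Dawley rats kept in continuous light, dosed ip twice daily for 5 days (nine injections). 1 h after last dose, isoproterenol 2 μmol/kg in 0.1% ascorbic acid (controls: vehicle); pineal removed 2.5 min later, perchloric acid extract assayed for cAMP by 125I radioimmunoassay. Expressed as % change from control isoproterenol-stimulated pmol cAMP/pineal.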

Rattus norvegicus [2] = assay: In vivo noradrenergic responsiveness in the rat pineal gland at 10 mg/kg (ip) (single treatment); No significant effect; assay type: functional, organism-based; set-up: dose 10 mg/kg
Rattus norvegicus [3] = assay: In vivo antagonism of histamine-induced ACTH release in the rodents at 10 mg/kg (ip); No significant effect; assay type: functional, organism-based; set-up: dose 10 mg/kg
Procedure, shortened: (§2)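 Male Sprague–Dawley rats (200–300 g) given compound in saline ip 1 h before saline or histamine (5 mg/kg ip); decapitated 10 min later, trunk blood serum assayed for ACTH by radioimmunoassay (pg/mL). Two-way ANOVA with Dunnett's and Student–Neuman–Keuls tests; value is % decrease of histamine-stimulated ACTH.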

[4] = biological target: Norepinephrine transporter (Rattus norvegicus, UniProt Q9WTR4); assay: Inhibition of uptake of tritiated norepinephrine (NE) into rat brain synaptosomes; assay type: functional, subcellular
Rattus norvegicus [5] = assay: (§3) In vivo antagonism of histamine-induced ACTH release in the rat at 10 mg/kg (ip).; assay type: functional; procedure, shortened: as §2
[6] = biological target: Sodium-dependent serotonin transporter (Rattus norvegicus, UniProt P31652); assay: Inhibition of uptake of [14C]-labelled serotonin (5-HT) into rat brain synaptosomes
Rattus norvegicus [7] = assay: (§4) In vivo noradrenergic responsiveness in the rat pineal gland at 10 mg/kg (ip) (chronic treatment); assay type: functional; procedure, shortened: as §1
Rattus norvegicus [8] = assay: In vivo noradrenergic responsiveness in the rat pineal gland at 10 mg/kg (ip) (single treatment); assay type: functional
Procedure, shortened: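 Male Sprague–Dawley rats kept in continuous light, given saline twice daily for 5 days, then a single 10 or 30 mg/kg ip dose on day 5. 1 h later, isoproterenol 2 μmol/kg in 0.1% ascorbic acid (or vehicle). Pineal removed 2.5 min after, perchloric acid extract, cAMP by radioimmunoassay; % change versus isoproterenol-stimulated controls.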

Rattus norvegicus [9] = assay: as §3; assay type: functional; remark: listed apart in the source
Procedure, shortened: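 Male Sprague–Dawley rats (200–300 g), 10 mg/kg in saline ip, 1 h before saline or histamine (5 mg/kg ip). Decapitated 10 min later; trunk-blood serum frozen at -60 °C, ACTH measured by radioimmunoassay (pg/mL). Two-way ANOVA with Dunnett's and Student–Neuman–Keuls tests; expressed as % decrease.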

[10] = biological target: T1, Serotonin 2 (5-HT2) receptor (Rattus norvegicus) (UniProt P30994+P08909+P14842)
[11] = biological target: T2, Adrenergic receptor beta (Rattus norvegicus) (UniProt P18090+P10608+P26255)
[12] = biological target: T2, Adrenergic receptor beta (Rattus norvegicus); remark: listed apart in the source
[13] = biological target: T1, Serotonin 2 (5-HT2) receptor (Rattus norvegicus); remark: listed apart in the source
Rattus norvegicus [14] = assay: as §4; assay type: functional; remark: listed apart in the source
Procedure, shortened: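 Male Sprague–Dawley rats under continuous light, injected ip twice daily for 5 days (nine injections) with 10 or 30 mg/kg. 1 h after last dose, isoproterenol 2 μmol/kg in 0.1% ascorbic acid (or vehicle). Pineal removed 2.5 min later, perchloric acid extract, cAMP by 125I radioimmunoassay; % change versus isoproterenol-stimulated controls.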

Sequence of Sodium-dependent serotonin transporter (P31652 whole entry): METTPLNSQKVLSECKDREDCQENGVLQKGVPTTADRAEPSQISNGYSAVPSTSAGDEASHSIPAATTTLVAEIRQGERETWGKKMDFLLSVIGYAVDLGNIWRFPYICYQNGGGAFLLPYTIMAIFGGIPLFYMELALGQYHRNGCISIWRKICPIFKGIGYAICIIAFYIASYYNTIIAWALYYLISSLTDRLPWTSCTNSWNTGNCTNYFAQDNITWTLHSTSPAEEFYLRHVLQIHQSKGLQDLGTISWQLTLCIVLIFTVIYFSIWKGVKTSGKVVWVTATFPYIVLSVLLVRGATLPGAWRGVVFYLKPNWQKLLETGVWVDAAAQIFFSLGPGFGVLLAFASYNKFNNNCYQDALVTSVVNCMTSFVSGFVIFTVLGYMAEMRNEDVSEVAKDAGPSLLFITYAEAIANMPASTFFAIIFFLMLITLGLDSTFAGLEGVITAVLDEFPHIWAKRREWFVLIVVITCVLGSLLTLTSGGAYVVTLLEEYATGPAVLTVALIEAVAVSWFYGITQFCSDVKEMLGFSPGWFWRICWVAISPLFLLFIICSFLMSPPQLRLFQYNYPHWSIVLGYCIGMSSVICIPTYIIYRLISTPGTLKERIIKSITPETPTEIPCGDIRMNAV
Sequence of Norepinephrine transporter (Q9WTR4 whole entry): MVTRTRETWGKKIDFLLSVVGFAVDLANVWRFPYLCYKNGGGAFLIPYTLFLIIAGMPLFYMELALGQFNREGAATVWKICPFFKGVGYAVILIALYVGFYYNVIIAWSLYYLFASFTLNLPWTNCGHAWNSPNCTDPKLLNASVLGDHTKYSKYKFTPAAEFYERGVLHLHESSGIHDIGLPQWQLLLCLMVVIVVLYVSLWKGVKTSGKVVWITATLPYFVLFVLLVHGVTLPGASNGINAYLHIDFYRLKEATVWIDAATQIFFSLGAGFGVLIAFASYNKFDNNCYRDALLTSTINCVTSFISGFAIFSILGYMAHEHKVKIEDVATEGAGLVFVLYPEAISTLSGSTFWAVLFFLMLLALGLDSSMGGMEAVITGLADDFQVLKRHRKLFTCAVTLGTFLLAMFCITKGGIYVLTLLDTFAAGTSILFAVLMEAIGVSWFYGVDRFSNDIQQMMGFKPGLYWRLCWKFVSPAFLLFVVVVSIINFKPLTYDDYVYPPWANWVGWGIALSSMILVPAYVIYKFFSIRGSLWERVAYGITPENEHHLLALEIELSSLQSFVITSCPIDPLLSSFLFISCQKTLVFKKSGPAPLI
T1 sequence (P08909 whole entry, looked up): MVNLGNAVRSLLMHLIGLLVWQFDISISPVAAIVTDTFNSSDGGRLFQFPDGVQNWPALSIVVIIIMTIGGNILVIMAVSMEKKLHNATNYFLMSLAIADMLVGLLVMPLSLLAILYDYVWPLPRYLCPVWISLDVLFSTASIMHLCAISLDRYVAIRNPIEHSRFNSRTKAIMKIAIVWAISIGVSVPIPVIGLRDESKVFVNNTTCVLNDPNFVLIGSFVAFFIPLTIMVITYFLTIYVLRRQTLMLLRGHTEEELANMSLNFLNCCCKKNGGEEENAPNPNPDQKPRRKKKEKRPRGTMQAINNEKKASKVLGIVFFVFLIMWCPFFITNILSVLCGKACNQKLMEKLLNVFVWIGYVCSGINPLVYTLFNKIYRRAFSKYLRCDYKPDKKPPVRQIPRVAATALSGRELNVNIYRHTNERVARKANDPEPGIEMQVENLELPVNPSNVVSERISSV
T1 sequence (P14842 whole entry, looked up): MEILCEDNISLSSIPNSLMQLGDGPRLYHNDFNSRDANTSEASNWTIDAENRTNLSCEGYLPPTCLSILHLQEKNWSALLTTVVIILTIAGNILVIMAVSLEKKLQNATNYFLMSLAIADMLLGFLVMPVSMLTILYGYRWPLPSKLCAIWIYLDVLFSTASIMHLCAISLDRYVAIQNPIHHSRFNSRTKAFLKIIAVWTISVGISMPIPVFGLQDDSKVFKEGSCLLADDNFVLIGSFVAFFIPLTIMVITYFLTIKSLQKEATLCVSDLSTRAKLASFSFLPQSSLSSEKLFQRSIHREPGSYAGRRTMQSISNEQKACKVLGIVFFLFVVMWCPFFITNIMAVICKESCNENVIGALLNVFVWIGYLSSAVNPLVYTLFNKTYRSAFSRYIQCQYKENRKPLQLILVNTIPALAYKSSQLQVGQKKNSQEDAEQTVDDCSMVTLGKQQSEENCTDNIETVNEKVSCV
T1 sequence (P30994 whole entry, looked up): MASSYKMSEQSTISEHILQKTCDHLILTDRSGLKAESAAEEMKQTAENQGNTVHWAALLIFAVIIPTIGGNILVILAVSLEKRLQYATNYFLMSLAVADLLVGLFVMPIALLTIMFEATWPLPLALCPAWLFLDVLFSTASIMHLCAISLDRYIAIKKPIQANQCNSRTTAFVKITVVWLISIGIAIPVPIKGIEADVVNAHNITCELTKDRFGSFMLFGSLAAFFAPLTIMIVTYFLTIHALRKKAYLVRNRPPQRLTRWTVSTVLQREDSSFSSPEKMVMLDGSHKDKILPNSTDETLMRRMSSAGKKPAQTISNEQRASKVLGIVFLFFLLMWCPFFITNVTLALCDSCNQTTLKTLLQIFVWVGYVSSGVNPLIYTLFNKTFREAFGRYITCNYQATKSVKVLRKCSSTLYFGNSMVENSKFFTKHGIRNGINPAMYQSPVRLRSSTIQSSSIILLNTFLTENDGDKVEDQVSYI

SMILES: CN(C)CC(c1cccc(Cl)c1)C1(O)CCCCC1 (centres undefined)
- minimal effective dose (Mus musculus): 1 mg/kg
- Change (Rattus norvegicus [1]): inactive
- Change (Rattus norvegicus [2]): inactive
- Change (Rattus norvegicus [3]): inactive

SMILES: CN(C)CC(c1ccc(Br)cc1)C1(O)CCCCC1 (centres undefined)
- IC50 [4]: 210 nM
- Decrease (Rattus norvegicus [5]): 43%
- minimal effective dose (Mus musculus): 1 mg/kg
- Change (Rattus norvegicus [1]): inactive
- Change (Rattus norvegicus [2]): inactive
- IC50 [6]: 110 nM

SMILES: COc1ccc(C(CN(C)C)C2(O)CCCCC2)cc1 (stereo in doubt; 4) [VENLAFAXINE]
- Decrease (Rattus norvegicus [5]): 26%
- MED (Mus musculus): 10 mg/kg
- Change (Rattus norvegicus [7]): -43%
- Change (Rattus norvegicus [8]): -51%

SMILES: CN(C)CC(c1ccc(C(F)(F)F)cc1)C1(O)CCCCC1 (centres undefined)
- IC50 [4]: 2800 nM
- IC50 [6]: 400 nM

SMILES: CNCCCN1c2ccccc2CCc2ccccc21 [DESIPRAMINE]
- Decrease (Rattus norvegicus [5]): 52%
- minimal effective dose (Mus musculus): 0.4 mg/kg
- Change (Rattus norvegicus [7]): -81%
- Change (Rattus norvegicus [2]): inactive

SMILES: COc1ccc(C(CN(C)C)C2(O)CCCCCC2)cc1 (centres undefined)
- IC50 [4]: 2070 nM
- IC50 [6]: 240 nM

SMILES: COc1ccc(C(CN(C)C)C2(O)CCCCC2)cc1 (single isomer, unassigned; (+)) [VENLAFAXINE]
- MED (Mus musculus): 30 mg/kg
- Decrease (Rattus norvegicus [9]; 10 mg/kg): 54%

SMILES: COc1cccc(C(CN(C)C)C2(O)CCCCC2)c1 (centres undefined)
- IC50 [4]: 620 nM
- Decrease (Rattus norvegicus [5]): 52%
- minimal effective dose (Mus musculus): 3 mg/kg
- Change (Rattus norvegicus [7]): -81%
- Change (Rattus norvegicus [8]): -79%
- IC50 [6]: 190 nM

SMILES: CN(C)CC(c1ccc(Cl)cc1)C1(O)CCCCC1 (centres undefined)
- IC50 [4]: 300 nM
- IC50 [6]: 180 nM

SMILES: CN(C)CC(c1ccc(Cl)c(Cl)c1)C1(O)CCCCC1 (centres undefined)
- IC50 [4]: 70 nM
- Decrease (Rattus norvegicus [5]): 55%
- minimal effective dose (Mus musculus): 3 mg/kg
- Change (Rattus norvegicus [7]): -74%
- Change (Rattus norvegicus [8]): -51%

SMILES: COc1ccc(C(CN(C)C)C2(O)CCCCC2)cc1OC (centres undefined)
- IC50 [4]: 1380 nM
- IC50 [6]: 130 nM

SMILES: COc1ccc(C(CN(C)C)C2(O)CCCCC2)cc1 (single isomer, unassigned; (+))
- Change (Rattus norvegicus [1]): inactive
- Change (Rattus norvegicus [2]): inactive

SMILES: CN(C)CC(c1cccc(C(F)(F)F)c1)C1(O)CCCCC1 (centres undefined)
- IC50 [4]: 360 nM
- IC50 [6]: 1440 nM

SMILES: CNCC(c1ccc(OC)cc1)C1(O)CCCCC1 (centres undefined) [N-DESMETHYLVENLAFAXINE CHLORIDE]
- IC50 [4]: 4700 nM
- IC50 [6]: 1600 nM

SMILES: COc1ccc(C(CN(C)C)C2(O)CCCC2)cc1 (centres undefined)
- IC50 [4]: 5800 nM
- IC50 [6]: 400 nM

SMILES: CN(C)CC(c1ccc(O)cc1)C1(O)CCCCC1 (centres undefined) [DESVENLAFAXINE]
- IC50 [4]: 1160 nM

SMILES: COc1ccc(C(CN(C)C)C2(O)CCCCC2)cc1Br (centres undefined)
- IC50 [4]: 140 nM
- Decrease (Rattus norvegicus [5]): 34%
- minimal effective dose (Mus musculus): 1 mg/kg
- Change (Rattus norvegicus [7]): -82%
- Change (Rattus norvegicus [8]): -65%
- IC50 [6]: 200 nM

SMILES: CN(C)CC(c1ccc(C(F)(F)F)cc1)C1(O)CCCC1 (centres undefined)
- IC50 [4]: 10400 nM
- IC50 [6]: 490 nM

SMILES: Cc1ccc(C(CN(C)C)C2(O)CCCCC2)cc1 (centres undefined)
- IC50 [4]: 530 nM
- IC50 [6]: 1540 nM

SMILES: COc1cccc(C(CN(C)C)C2(O)CCCC2)c1 (centres undefined)
- IC50 [4]: > 10000 nM
- IC50 [6]: 680 nM

SMILES: CN(C)CC(c1ccccc1)C1(O)CCCCC1 (centres undefined)
- IC50 [4]: 1900 nM

SMILES: COc1ccc(C(CN(C)C)C2(O)CCCCC2)cc1 (stereo in doubt; 4)
- Binding activity [10]: 251 fM/mg
- Binding activity [11]: 61.8 fM/mg
- Binding activity [12]: 35 fM/mg
- Binding activity [13]: 77.8 fM/mg

SMILES: COc1ccc(C(CN(C)C)C2(O)CCCCC2)cc1 (single isomer, unassigned; (-)) [VENLAFAXINE]
- MED (Mus musculus): 3 mg/kg
- Decrease (Rattus norvegicus [9]; 10 mg/kg): 37%
- Change (Rattus norvegicus [14]): -51%
- Change (Rattus norvegicus [8]): -53%

SMILES: CN(C)CC(c1ccc(C(F)(F)F)cc1)C1(O)CCCCCC1 (centres undefined)
- IC50 [4]: 2400 nM
- IC50 [6]: 500 nM

SMILES: CN(C)CC(c1cccc(Br)c1)C1(O)CCCCC1 (centres undefined)
- IC50 [4]: 110 nM
- minimal effective dose (Mus musculus): 1 mg/kg
- Decrease (Rattus norvegicus [9]): 67%
- Change (Rattus norvegicus [1]): inactive
- Change (Rattus norvegicus [2]): inactive
- IC50 [6]: 230 nM

SMILES: CN(C)CC(c1ccc(Br)cc1)C1(O)CCC1 (centres undefined)
- IC50 [4]: 890 nM
- IC50 [6]: 580 nM
